Only some compounds are listed: those with a hit (about 3.5% of all), similar ones and a draw of the others.
MrgX1 antagonist: human MrgX1 receptor antagonism, primary screen; B-score at 10 µM; Q96LB2; 310,000 compounds, 1.3% hits; MRGX1-HEK293 calcium flux, Fluo-4, BAM8-22 antagonism; hits give low values;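 active means calcium-response B-score plate-corrected more than 3 library SD below zero, starting fluorescence within 5 deviations, no agonist response on first addition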;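 further: peak minus trough fluorescence over baseline after final BAM8-22 challenge near maximal dose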
Target sequence (Q96LB2 whole entry, looked up): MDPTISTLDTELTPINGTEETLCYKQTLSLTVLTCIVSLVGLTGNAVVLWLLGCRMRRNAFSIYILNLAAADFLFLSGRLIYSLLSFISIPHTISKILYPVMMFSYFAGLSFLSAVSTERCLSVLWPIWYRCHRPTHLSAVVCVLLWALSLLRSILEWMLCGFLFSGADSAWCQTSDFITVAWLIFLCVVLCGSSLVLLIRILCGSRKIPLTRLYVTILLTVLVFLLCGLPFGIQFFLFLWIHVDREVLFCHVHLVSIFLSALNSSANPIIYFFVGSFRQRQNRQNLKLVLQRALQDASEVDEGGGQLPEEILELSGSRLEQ
RGS4 pot: potentiators or activators of RGS4; HEK293 M3R/inducible RGS4, carbachol calcium flux Fluo4; hits give low values; B-score at 10 µM; 310,000 compounds, 0.92% hits; AID 463111;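 active means B-score of the integrated calcium signal more than 4 SD below the library mean, with starting fluorescence not abnormally high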;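 further: negative B-score means reduced calcium response which marks RGS4 activation or potentiation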
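Test system: HEK293 cells with stable M3R and inducible RGS4; also added: carbachol at ECmax as muscarinic agonist stimulus; schedule: dye loading 30 min 37 °C, buffer rest 30 min RT; technique: kinetic calcium fluorescence imaging with Fluo4-AM dye, 2 µM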
MrgX1 agonist: agonists of human MrgX1 receptor. Q96LB2. MrgX1-HEK293 cells, Fluo-4 calcium fluorescence, agonist mode; hits give high values. B-score at 10 µM. 310,000 compounds, 0.44% hits. AID 588627;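 active means calcium response B-score plate-corrected fluorescence ratio at least 3 library SD, with starting fluorescence B-score inside 5 SD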
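Assay system: MrgX1-expressing HEK293 cells / Amount: fifteen thousand cells per well / Doses: test compound in the initial addition of three / Timing: cells plated overnight, dye loaded 0.5 h 37 °C, 0.5 h room temperature / Technique: kinetic calcium dye fluorescence, Fluo-4 NW / Control set: positive and negative controls per plate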
MrgX1 PAM: allosterically activates human MrgX1 receptor signaling. MrgX1-HEK293, Fluo-4 calcium flux, FDSS; hits give high values. B-score at 10 µM. 310,000 compounds, 0.63% hits. AID 588675;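 active means plate-corrected calcium response at least 3 library SD above typical, normal starting fluorescence, not activating the receptor alone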;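 further: compound read alongside a low EC10 to EC30 dose of BAM8-22 agonist; peak minus trough fluorescence over baseline measured at the second addition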
RGS4 block: human RGS4 inhibition. P49798. HEK293 M3R/RGS4 inducible, Fluo-4 calcium flux; hits give high values; triggered by carbachol at its EC20. B-score at 10 µM. 310,000 compounds, 0.45% hits. AID 463165;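 active means B-score, a plate-corrected calcium signal, over three deviations above library mean, with baseline fluorescence within five deviations of library mean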;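 further: RGS4 expression induced by doxycycline in cells with stable M3 receptor; B-score is computed from the integrated fluorescence ratio over baseline after carbachol; higher B-score means a larger calcium signal and so more RGS4 inhibition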
Target sequence (P49798 whole entry, looked up): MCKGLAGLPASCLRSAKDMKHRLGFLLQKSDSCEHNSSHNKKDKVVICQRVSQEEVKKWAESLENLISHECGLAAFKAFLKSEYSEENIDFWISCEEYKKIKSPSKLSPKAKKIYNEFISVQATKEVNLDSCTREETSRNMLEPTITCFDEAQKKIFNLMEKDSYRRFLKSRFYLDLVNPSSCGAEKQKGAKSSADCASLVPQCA
MrgX1 antag conf: confirmation of human MrgX1 receptor antagonists; shares compounds with MrgX1 antagonist; MrgX1-HEK293, BAM8-22 calcium flux, Fluo-4; hits give low values; remaining BAM8-22 calcium response % of control (hits give low values), % at 10 µM; 2,300 compounds, 19% hits; AID 602420;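 active means remaining agonist calcium response no higher than 100% minus 3 SD of agonist-only control wells, with starting fluorescence near control levels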;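 further: agonist BAM8-22 given at a near maximal EC90 to ECmax level; peak minus minimum fluorescence divided by baseline after agonist addition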
HEK293 Ca flux: MrgX1 antagonist counter-screen hit in parental HEK293 cells. 4,000 compounds, 2% hits. Fluo-4 calcium fluorescence, FDSS. fluorescence ratio F(max-min)/F0 at 10 µM. shares compounds with MrgX1 antagonist;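 active means duplicate-averaged calcium fluorescence ratio at least three times the standard deviation of buffer wells, a nonspecific response in parental cells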
HEK293 Ca counter: activity in parental HEK293 cells without MrgX1; shares compounds with MrgX1 antagonist; parental HEK293 calcium flux, Fluo-4 fluorescence ratio; hits give high values; fluorescence ratio F(max-min)/F0 at 10 µM; 4,000 compounds, 0.4% hits; AID 624114;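 active means calcium fluorescence ratio, averaged over duplicates, at least 3 SD of the buffer-well ratio, meaning a nonspecific response in receptor-free cells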;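 further: untransfected parental HEK293 lacking MrgX1 used as counterscreen for MrgX1 allosteric activators; fluorescence change taken during the second addition on a kinetic imager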
HEK293 Ca cntr2: activity in parental HEK293 cells lacking MrgX1 receptor; shares compounds with MrgX1 antagonist; Fluo-4 calcium fluorescence (FDSS); hits give high values; fluorescence ratio F(max-min)/F0 at 10 µM; 4,000 compounds, 8.7% hits;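 active means calcium fluorescence ratio at least three times the spread of buffer wells, meaning a non-specific response in parental cells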
* hit, by the source's call.

`CCCSCCCNC(=O)CC1Oc2ccccc2NC1=O` (stereo not drawn) gave MrgX1 antagonist -4.9*, RGS4 pot inactive, MrgX1 agonist inactive, MrgX1 PAM inactive, RGS4 block inactive, MrgX1 antag conf inactive, HEK293 Ca flux inactive, HEK293 Ca counter inactive and HEK293 Ca cntr2 inactive.
`Cn1c(=O)n(Cc2ccccc2)c2ccccc21` gave MrgX1 antagonist inactive, RGS4 pot inactive, MrgX1 agonist inactive, MrgX1 PAM inactive and RGS4 block inactive.
Screening O=C(Nc1ccccc1Cl)C1CCN(S(=O)(=O)c2cccc3nonc23)CC1 returned MrgX1 antagonist inactive, RGS4 pot inactive, MrgX1 agonist inactive, MrgX1 PAM inactive and RGS4 block inactive.
`CC(C)CC(C(=O)NC1CCCCC1)N(Cc1ccccc1)C(=O)c1snc(C(N)=O)c1N` (stereo not drawn) gave MrgX1 antagonist inactive, RGS4 pot inactive, MrgX1 agonist inactive, MrgX1 PAM inactive and RGS4 block inactive.
Screening Cc1nc(-c2ccccc2)nc2sc(C(=O)c3ccc(F)cc3)c(N)c12 returned MrgX1 antagonist -4.6*, RGS4 pot inactive, MrgX1 agonist inactive, MrgX1 PAM inactive, RGS4 block inactive, MrgX1 antag conf 78%*, HEK293 Ca flux inactive, HEK293 Ca counter inactive and HEK293 Ca cntr2 inactive.
Screening Cc1ccc(Nc2c3c(nc4ncnn24)CCC3)cc1 returned MrgX1 antagonist -7.2*, RGS4 pot inactive, MrgX1 agonist inactive, MrgX1 PAM inactive, RGS4 block inactive, MrgX1 antag conf inactive, HEK293 Ca flux inactive, HEK293 Ca counter inactive and HEK293 Ca cntr2 inactive.
For CCOc1ccc(NCc2nnc(SCC(=O)Nc3cc(C)on3)n2-c2ccccc2OC)cc1 the results were MrgX1 antagonist inactive, RGS4 pot inactive, MrgX1 agonist inactive, MrgX1 PAM inactive and RGS4 block inactive.
For Oc1ccc(NC(=S)N=Nc2c(O)[nH]c3ccc(Br)cc23)cc1 the results were RGS4 pot inactive and RGS4 block inactive.
O=C(NCCc1ccccc1)C1CCN(S(=O)(=O)N2CCC3(CC2)OCCO3)CC1 was read as MrgX1 antagonist -6*, RGS4 pot inactive, MrgX1 agonist inactive, MrgX1 PAM inactive, RGS4 block inactive, MrgX1 antag conf inactive, HEK293 Ca flux inactive, HEK293 Ca counter inactive and HEK293 Ca cntr2 inactive.
Screening CCN1CCN(S(=O)(=O)c2ccc(C(=O)Nc3sc4c(c3C(N)=O)CCN(CC)C4)cc2)CC1 returned MrgX1 antagonist -9.4*, RGS4 pot inactive, MrgX1 agonist inactive, MrgX1 PAM inactive, RGS4 block inactive, MrgX1 antag conf inactive, HEK293 Ca flux inactive, HEK293 Ca counter inactive and HEK293 Ca cntr2 inactive.
For COc1ccc(-c2nc3ccccc3c(=O)n2CCOc2c(C)cccc2C)cc1 the results were MrgX1 antagonist -4.6*, RGS4 pot inactive, MrgX1 agonist inactive, MrgX1 PAM inactive, RGS4 block inactive, MrgX1 antag conf inactive, HEK293 Ca flux 0.2*, HEK293 Ca counter inactive and HEK293 Ca cntr2 inactive.
For Cc1cc(F)ccc1NC(=O)c1cc(S(=O)(=O)N2CCc3ccccc32)cn1C the results were MrgX1 antagonist -5.3*, RGS4 pot inactive, MrgX1 agonist inactive, MrgX1 PAM inactive, RGS4 block inactive, MrgX1 antag conf inactive, HEK293 Ca flux inactive, HEK293 Ca counter inactive and HEK293 Ca cntr2 inactive.
Cc1ccc(CNC(=O)c2ccc(Cn3nc(C)c(Cl)c3C)o2)cc1 was read as MrgX1 antagonist inactive, RGS4 pot inactive, MrgX1 agonist inactive, MrgX1 PAM inactive and RGS4 block inactive.
Screening CCN1CCN(CCNC(=O)c2ccc(/C=C3\Sc4ccccc4N(Cc4ccccc4F)C3=O)cc2)CC1 returned MrgX1 antagonist -13*, RGS4 pot -7*, MrgX1 agonist inactive, MrgX1 PAM inactive, RGS4 block inactive, MrgX1 antag conf inactive, HEK293 Ca flux inactive, HEK293 Ca counter inactive and HEK293 Ca cntr2 inactive.
COc1ccccc1NS(=O)(=O)c1ccc(-c2cnc(C3CC3)o2)cc1 was read as MrgX1 antagonist -5.2*, RGS4 pot inactive, MrgX1 agonist inactive, MrgX1 PAM inactive, RGS4 block inactive, MrgX1 antag conf inactive, HEK293 Ca flux inactive, HEK293 Ca counter inactive and HEK293 Ca cntr2 inactive.
For COCC(C)n1c(SCC(=O)NCCC2=CCCCC2)nc2ccccc2c1=O (stereo not drawn) the results were MrgX1 antagonist -6.6*, RGS4 pot inactive, MrgX1 agonist inactive, MrgX1 PAM inactive, RGS4 block inactive, MrgX1 antag conf inactive, HEK293 Ca flux inactive, HEK293 Ca counter inactive and HEK293 Ca cntr2 inactive.
CC(C)COc1ccc(C(=O)Nc2ccc([N+](=O)[O-])cc2)cc1 was read as MrgX1 antagonist inactive, RGS4 pot inactive, MrgX1 agonist inactive, MrgX1 PAM inactive and RGS4 block inactive.
COc1ccc2[nH]c(C(=O)O)c(NS(=O)(=O)c3ccc(C)cc3C)c2c1 was read as MrgX1 antagonist inactive, RGS4 pot inactive, MrgX1 agonist inactive, MrgX1 PAM inactive and RGS4 block inactive.
`COC(=O)C1=C(C)NC(C)=C(C(=O)OC)C1c1ccc(OC(=O)c2oc3ccccc3c2C)c(OC)c1` gave MrgX1 antagonist inactive, RGS4 pot inactive, MrgX1 agonist inactive, MrgX1 PAM inactive and RGS4 block inactive.
O=C(Nc1ccncc1)c1ccc2ncsc2c1 was read as MrgX1 antagonist inactive, RGS4 pot inactive, MrgX1 agonist inactive, MrgX1 PAM inactive and RGS4 block inactive.
`CCc1noc(C)c1C(=O)N1CC(C)OC(C)C1` (stereo not drawn) gave MrgX1 antagonist inactive, RGS4 pot inactive, MrgX1 agonist inactive, MrgX1 PAM inactive and RGS4 block inactive.
Screening CCCCCCCCCCOC(=O)Cn1c(COc2ccc(Cl)cc2)[n+](C)c2ccccc21 returned MrgX1 antagonist -10*, RGS4 pot inactive, MrgX1 agonist inactive, MrgX1 PAM inactive, RGS4 block inactive, MrgX1 antag conf inactive, HEK293 Ca flux inactive, HEK293 Ca counter inactive and HEK293 Ca cntr2 inactive.
